Screening data: PubChem BioAssay, Sanford-Burnham Center for Chemical Genomics
This is a sample that favours compounds with a hit; in the whole collection about 2.5% have one here.
SENP7 inh: blocks the human protease SENP7; Q9BQF6; recombinant SENP7, Z-RLRGG-aminoluciferin luminescence, 40 min; inhibition, % at 5 µM; 1.5% of 330,000 active;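 active = inhibition above about 50% at the single test dose, limit read from the data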;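 note: plate controls were DMSO with enzyme for no effect and no enzyme buffer wells for full effect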
SENP8 block-1: SENP8 protease inhibition; inhibition, % at 10 µM; 1.2% of 330,000 active; purified SENP8, Z-RLRGG-aminoluciferin cleavage, luminescence; in the data active = inhibition above about 50%
SENP6 block: blocks the human protease SENP6; inhibition, % at 10 µM; 1.8% of 330,000 active; Recombinant SENP6 catalytic domain, aminoluciferin luminescence; Q9GZR1;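 active = inhibition above about 50% at the single tested dose, limit read from the data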;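 note: plate controls were DMSO wells with enzyme for no effect and DMSO wells lacking enzyme for full effect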
Target sequence (Q9GZR1 628-1112 limits assumed): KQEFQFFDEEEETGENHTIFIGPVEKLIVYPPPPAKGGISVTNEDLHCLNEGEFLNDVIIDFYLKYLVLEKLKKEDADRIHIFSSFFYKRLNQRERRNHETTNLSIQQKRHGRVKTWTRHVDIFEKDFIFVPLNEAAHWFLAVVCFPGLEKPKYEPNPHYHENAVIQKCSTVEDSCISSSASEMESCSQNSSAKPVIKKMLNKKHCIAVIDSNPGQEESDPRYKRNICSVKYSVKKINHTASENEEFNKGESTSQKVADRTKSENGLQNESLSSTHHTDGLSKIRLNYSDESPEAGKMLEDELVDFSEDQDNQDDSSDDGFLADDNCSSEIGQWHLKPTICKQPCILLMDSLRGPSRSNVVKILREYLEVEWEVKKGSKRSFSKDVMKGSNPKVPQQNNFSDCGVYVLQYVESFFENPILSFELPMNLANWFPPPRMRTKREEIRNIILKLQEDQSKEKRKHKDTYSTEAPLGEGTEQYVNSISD
SENP8 block-2: blocks human SENP8 cleavage of Nedd8 substrate; Q96LD8; inhibition, % at 20 µM; 0.64% of 360,000 active; AID 602440; recombinant SENP8, Nedd8 substrate fluorescence; in the data active = inhibition mostly above about 40%, no sharp cut-off; inactive = mostly below about 27%
SENP1 FRET inh: blocks the human SENP1 SUMO protease catalytic domain; Q9P0U3; recombinant SENP1 catalytic domain, CyPet-SUMO1-YPet FRET cleavage; inhibition, % at 10 µM; 0.21% of 360,000 active;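 active = inhibition at least 30% at 10 µM, raw YFP signal under a set limit, fluorescence ratio 0.5 to 1.5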;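 note: 0% = enzyme with DMSO and 100% = no enzyme wells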
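Test system: human SENP1 catalytic domain; medium: Tris pH 8 buffer plus EDTA, NaCl, BME, BSA, NP40, catalase; incubation: 50 min reaction at room temperature; technique: FRET, CFP and YFP emission; controls: no-enzyme low control and enzyme-plus-DMSO high control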
SENP8 conf: human SENP8 inhibition, confirmed | AID 488912 | inhibition, % at 12.5 µM | Recombinant SENP8, Z-RLRGG-aminoluciferin luminescence, 60 min | shares compounds with SENP7 inh | 40% of 6,200 active;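 active = mean inhibition across replicates above about 50%, limit read from the data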
SENP6 confirm: human SENP6 inhibition, confirmed; shares compounds with SENP7 inh; recombinant SENP6, Z-RLRGG-aminoluciferin luminescence; inhibition, % at 12.5 µM; 58% of 6,200 active; AID 488915
SENP7 conf: human SENP7 inhibition, confirmed; shares compounds with SENP7 inh; recombinant SENP7, Z-RLRGG-aminoluciferin luminescence, 40 min; inhibition, % at 12.5 µM; 69% of 6,200 active
Casp3 SENP sel: caspase-3 inhibition (SENP selectivity assay); 60% of 6,200 active; shares compounds with SENP7 inh; inhibition, % at 12.5 µM; AID 488918; purified caspase-3, Z-DEVD-aminoluciferin luminescence, 60 min;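 active = mean inhibition above about 50%, limit read from the data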;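 note: plate controls were enzyme with DMSO for no effect and wells without caspase-3 for full effect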
Target sequence (P42574 28-227 limits assumed): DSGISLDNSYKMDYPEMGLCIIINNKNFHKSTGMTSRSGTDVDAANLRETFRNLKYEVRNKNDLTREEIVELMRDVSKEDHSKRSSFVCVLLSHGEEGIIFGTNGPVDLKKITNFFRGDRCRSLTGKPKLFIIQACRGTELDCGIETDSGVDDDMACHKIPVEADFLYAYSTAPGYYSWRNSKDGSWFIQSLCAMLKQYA
SENP luc ctr: counter-screen for SENP inhibitors: luminescence interference. shares compounds with SENP7 inh. AID 488919. inhibition, % at 12.5 µM. Pre-incubated SENP8/Z-RLRGG-aminoluciferin, luciferase luminescence interference. 39% of 6,200 active;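 active = mean inhibition above about 50% when retested at one dose, limit read from the data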;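 note: plate controls were DMSO wells with completed reaction for no effect and substrate without enzyme for full effect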
Active calls of the source: *; i = inactive; · = no result shown.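 Rule for the calls, unless noted: active = mean inhibition above about 50% in the one-dose retest (limit read from the data); inactive = the rest.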

SMILES | SENP7 inh | SENP8 block-1 | SENP6 block | SENP8 block-2 | SENP1 FRET inh | SENP8 conf | SENP6 confirm | SENP7 conf | Casp3 SENP sel | SENP luc ctr
N#CCN1C(=O)NC2(CCCc3sccc32)C1=O (centres undefined) | -5 | 0 | 8 | 10 | -7 | · | · | · | · | ·
CC(=O)Nc1ccc(NC(=O)CSc2nnc(NC(=O)c3ccc(Br)o3)s2)cc1 | 48 | 70* | 87* | -86 | 0 | 17 | 14 | 14 | 49 | 2
COc1cc(C2Nc3cccc4cccc(c34)N2)ccc1OC(C)=O | -3 | 7 | 11 | 11 | 3 | · | · | · | · | ·
COc1ccc(C(=O)N/N=C/c2ccc(OC)c(COc3ccc(F)cc3)c2)cc1 | 12 | -6 | -6 | -80 | 1 | · | · | · | · | ·
O=C(Nc1ccc(F)cc1)C(=O)c1c(O)[nH]c2ccc([N+](=O)[O-])cc12 | 4 | 53* | 75* | 36 | 3 | 66* | 68* | 91* | 74* | 36
COc1cc(/C=C2\SC(=S)N(Nc3ccccc3)C2=O)ccc1O | 72* | 89* | 93* | 52* | 50 | 95* | 96* | 100* | 78* | 94*
CC(C)Nc1ccc(C(CC(N)=O)NC(=O)c2ccc(Br)cc2)cc1[N+](=O)[O-] (centres undefined) | 3 | -4 | -5 | 17 | 3 | · | · | · | · | ·
O=C(O)c1ccc(N/N=C/c2ccc(-c3cccc(Cl)c3)o2)cc1 | 13 | 58* | 1 | -449 | -46 | 82* | 82* | 90* | 7 | 82*
O=C(N/N=C/c1cc2c(cc1Cl)OCO2)c1ccncc1 | 6 | -6 | -4 | -31 | 1 | · | · | · | · | ·
Cc1ccc(-c2nc(N/N=C/c3ccncc3)c3ccccc3n2)cc1 | 89* | 89* | 88* | -68 | -2 | 12 | 16 | 18 | 37 | 3
CC1(C(=O)O)CCC(C(=O)Nc2cccc(F)c2)C1(C)C (centres undefined) | -13 | -1 | -11 | 23 | 2 | · | · | · | · | ·
COc1ccc(CC(=O)NNC(=O)COc2ccc(Cl)cc2C)cc1S(=O)(=O)N1CCOCC1 | 2 | -7 | 2 | 13 | -1 | · | · | · | · | ·
CC1(C)NC(=O)N(CC(=O)Nc2nc(-c3ccc(F)cc3)cs2)C1=O | 0 | -21 | 26 | 10 | 1 | · | · | · | · | ·
O=C(N/N=C\c1cc(Br)c(Br)o1)c1cncc(Br)c1 | -3 | -6 | -10 | -31 | 0 | · | · | · | · | ·
CC(=O)c1csc(Nc2ccccc2Cl)n1 | 54* | 14 | 42 | 13 | 0 | 14 | 15 | 70* | 63* | 48
C/C(=N\OC(=O)Nc1ccccc1)c1ccc(C)cc1 | 73* | 70* | 67* | 28 | 1 | 82* | 83* | 96* | 79* | 78*
Cc1cc(C)n(C(=O)CCCn2cc([N+](=O)[O-])cn2)n1 | -2 | 4 | 15 | -22 | 1 | · | · | · | · | ·
COc1cc(C(=O)Nc2scc(-c3ccc(Br)cc3)c2C(=O)O)cc(OC)c1OC | 5 | 9 | 7 | -151 | 0 | · | · | · | · | ·
Cn1c2ccccc2c(=O)c2cc(C#CC3=CCCCC3)ccc21 | 0 | 28 | 39 | -498 | -28 | · | · | · | · | ·
CCOc1ccc2nc(NC(=O)c3cnccn3)sc2c1 | 74* | 20 | 24 | 27 | 0 | 16 | 14 | 24 | 52* | 14
C(=N\n1cnnc1)/c1nc2ccccc2[nH]1 | 11 | 3 | -3 | i | -36 | · | · | · | · | ·
COc1ccccc1C(=O)NC(=O)Nc1cccc(Cl)c1 | 85* | 82* | 79* | 20 | 0 | 44 | 36 | 40 | 42 | 30
CC(C)N=C1NN=C(c2ccc(F)cc2)CS1 | 79* | 73* | 65* | 4 | 1 | 84* | 85* | 99* | 96* | 89*
CSc1nc(N)n2nc(-c3ccc(Cl)cc3)cc2n1 | 98* | 89* | 94* | 3 | 1 | -4 | 14 | 9 | 31 | -6
O=C(CCNC(=O)C1CCN(S(=O)(=O)c2ccc(F)cc2)CC1)NCCc1ccc(Cl)cc1 | 4 | -8 | 3 | 4 | -1 | · | · | · | · | ·
SMILES | SENP7 inh | SENP8 block-1 | SENP6 block | SENP8 block-2 | SENP1 FRET inh | SENP8 conf | SENP6 confirm | SENP7 conf | Casp3 SENP sel | SENP luc ctr
COc1ccc2c(c1OC)C(=O)OC2Nc1nc(-c2cc3ccccc3oc2=O)cs1 (centres undefined) | 91* | 90* | 96* | -242 | -6 | 91* | 95* | 88* | 94* | 86*
CCCCCc1ccc(-c2ccc(OC)cc2)nc1 | 39 | 27 | 52* | 12 | 1 | 25 | 32 | 64* | 34 | 32
Cc1cccc(/C=C/C(=O)c2ccc(NC3=NCCCS3)cc2)c1 | 88* | 71* | 93* | 8 | 2 | 81* | 68* | 12 | 42 | 90*
Cc1ccc(C2=NOC(C)(c3nnc(Cc4ccccc4)o3)C2)cc1 (centres undefined) | 0 | 11 | -3 | 11 | 0 | · | · | · | · | ·
Cc1nn(C)c(NC(=O)c2ccc(Cl)cc2Cl)c1Br | 3 | 1 | -6 | 7 | 0 | · | · | · | · | ·
O=C(Nc1nc2ccccc2s1)c1cnccn1 | 8 | 93* | 97* | 10 | 1 | 6 | 56* | 76* | 79* | 40
Cc1cc(/C=C2\SC(=S)N(C)C2=O)c(C)n1-c1cccc(O)c1 | 60* | 80* | 90* | 16 | -31 | 5 | 26 | 27 | 8 | 13
CSc1nc2sc3c(c2c(=O)n1C)CCC(C)C3 (centres undefined) | 50* | 48 | 63* | -7 | -1 | 7 | 7 | 19 | 25 | 10
Cn1cccc1C(=O)C(=O)Nc1cc(Cl)cc(Cl)c1 | 94* | 67* | 73* | 24 | 1 | 35 | 53* | 88* | 58* | -1
CCC(=O)Nc1nc(C)c(-c2csc(Nc3ccccn3)n2)s1 | 44 | 59* | 23 | -214 | -1 | 52* | 69* | 86* | 30 | 58*
O=C(N/N=C/c1ccc(OC2CSC2)cc1)c1ccccc1 | 0 | 52* | 62* | 15 | 0 | 7 | 3 | 10 | 25 | -6
O=C(Nc1cccc(NC(=O)c2ccc3c(c2)OCO3)c1)c1ccccc1 | 42 | 31 | -6 | -8 | -1 | · | · | · | · | ·
O=C(Nc1ccccc1)c1ccc(CSc2ncccn2)cc1 | 91* | 85* | 89* | 16 | 2 | 72* | 86* | 96* | 90* | 28
O=c1c2ccccc2nc2oc3ccccc3n12 | 80* | 74* | 88* | -25 | 2 | 44 | 48 | 70* | 82* | 16
Oc1c(Br)cc(Br)cc1C=Nc1cccnc1 | 16 | 24 | 55* | -10 | -27 | 13 | 42 | 26 | 12 | 5
